In ChEMBL document CHEMBL5230161, “Exploring structural effects in a new class of NRF2 inhibitors” (RSC Med Chem, 2023):
Converted amounts (≈) assume the structure as drawn. The source made the active and inactive calls. No cut-off for these calls is given here.

Tested on: A549
Experiment: Induction of cell cycle arrest in human A549 cells assessed as accumulation of cells at G2/M phase at 10 uM incubated for 24 hrs by PI staining based flow cytometric analysis
Type: functional
Conditions: not given
How it was run: (§1)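 A549 or H460 cells synchronized in low-serum medium 12 h, then inhibitor 24 h; propidium iodide staining, flow cytometry, univariate cell-cycle model (Watson pragmatic, G0/1 and G2/M peak constraints); % of total cells as mean ± SE, n = 2-3 independent experiments.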

SMILES	Activity
Cc1cc(C)cc(Nc2nc(C)c(-c3ccccc3)cc2C#N)c1	Active

Tested on: A549
Experiment: Inhibition of cell migration in human A549 cells at 10 uM incubated for 24 hrs by DAPI staining based transwell migration assay relative to control
Type: functional
Conditions: not given
How it was run: (§2)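 Transwell migration of A549 cells seeded in serum-free medium with DMSO vehicle or compound (1, 5, 10 μmol L⁻¹) in top chamber; bottom medium with compound and 5% FBS chemoattractant; 24 h, filters fixed, unmigrated cells removed, DAPI stain, 9 fields imaged per insert; two inserts per condition, n = 2-3; one- or two-way ANOVA vs vehicle.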

SMILES	inhibition at 10 µM
Cc1ccnc(Nc2ncc(-c3ccccc3)cc2C#N)c1	79%
Cc1cc(C)cc(Nc2nc(C)c(-c3ccccc3)cc2C#N)c1	65%

Tested on: NCI-H460
Experiment: Induction of cell cycle arrest in human NCI-H460 cells assessed as accumulation of cells at G2/M phase at 10 uM incubated for 24 hrs by PI staining based flow cytometric analysis
Type: functional
Conditions: not given
How it was run: as §1

SMILES	Activity
Cc1cc(C)cc(Nc2nc(C)c(-c3ccccc3)cc2C#N)c1	Active

Tested on: A549
Experiment: Antiproliferative activity against human A549 cells assessed as inhibition of cell growth incubated for 72 hrs by MTT assay
Type: functional
Set-up: scale not given: the % may be the effect or the level left
Conditions: not given
How it was run: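 A549 human lung cancer cells exposed to a single 5 μmol L⁻¹ dose for 72 h; viability read by MTT assay.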

SMILES	Activity
Cc1cc(Br)cc(Nc2nc(C)c(-c3ccccc3)cc2C#N)c1	35.3%
Cc1nc(Nc2cccc(I)c2)c(C#N)cc1-c1ccccc1	26.6%
Cc1ccnc(Nc2ncc(-c3ccccc3)cc2C#N)c1	59.8%
Cc1cc(C)cc(Nc2nc(C)c(-c3ccccc3)cc2C#N)c1	9.8%

Target: T1, Nuclear factor erythroid 2-related factor 2 (Homo sapiens) (UniProt Q16236)
T1 sequence (whole entry): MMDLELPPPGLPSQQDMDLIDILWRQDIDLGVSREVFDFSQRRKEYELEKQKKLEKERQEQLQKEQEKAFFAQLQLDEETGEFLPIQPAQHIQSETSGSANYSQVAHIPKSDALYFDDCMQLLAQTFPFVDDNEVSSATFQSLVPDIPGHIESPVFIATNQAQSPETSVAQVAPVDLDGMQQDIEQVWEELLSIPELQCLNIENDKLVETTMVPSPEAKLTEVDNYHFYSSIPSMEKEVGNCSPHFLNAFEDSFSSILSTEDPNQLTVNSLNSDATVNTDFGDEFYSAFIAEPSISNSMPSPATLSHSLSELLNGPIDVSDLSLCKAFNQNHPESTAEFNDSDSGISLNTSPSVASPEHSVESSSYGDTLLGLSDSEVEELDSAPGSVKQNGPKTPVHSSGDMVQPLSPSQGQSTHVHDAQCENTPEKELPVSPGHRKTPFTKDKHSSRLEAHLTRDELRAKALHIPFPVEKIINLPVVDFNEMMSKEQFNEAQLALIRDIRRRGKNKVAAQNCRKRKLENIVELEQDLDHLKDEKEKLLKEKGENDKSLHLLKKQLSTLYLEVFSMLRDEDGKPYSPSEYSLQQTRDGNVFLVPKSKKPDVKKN
Experiment: Activation of Nrf2 (unknown origin) assessed as cellular activity measured before deprotection of compound
Conditions: filed as activator

Activity	SMILES
-4.65%	N#Cc1c(-c2ccccc2)ccnc1Nc1cc(CO)ccn1

Target: T1, Nuclear factor erythroid 2-related factor 2 (Homo sapiens)
Experiment: Activation of Nrf2 (unknown origin) assessed as cellular activity
Set-up: concentration or dose not given beside the values
Conditions: filed as activator

Activity	SMILES
-29.6%	Cc1ccc(-c2cnc(Nc3cc(C)cc(C)c3)c(C#N)c2)cc1
-131%	N#Cc1cc(-c2ccccc2)cnc1Nc1ccc(Cl)nn1
-31.8%	N#Cc1c(-c2ccccc2)ccnc1Nc1cc(CO)ccn1
-33.9%	Cc1cc(Nc2ncc(-c3ccccc3)cc2C#N)nc(C)n1
-42.7%	Cc1cc(C)cc(Nc2nc3ncccc3cc2C#N)c1
-66%	COc1cc(Nc2ncc(-c3ccccc3)nc2C#N)cc(OC)c1
-45.4%	Cc1cc(C)cc(Oc2ncc(-c3ccccc3)cc2C#N)c1
-7.8%	Cc1cc(C)cc(Nc2ncc(-c3ccccc3)nc2C#N)c1
-42.8%	Cc1cc(C)cc(Nc2ncc(-c3ccncc3)cc2C#N)c1
-23.3%	COc1cc(OC)cc(-c2cnc(Nc3cc(C)cc(C)c3)c(C#N)c2)c1
-32.3%	Cc1cc(Nc2ncc(-c3ccccc3)cc2C#N)cc(C)c1C
-23.6%	N#Cc1cc(-c2ccccc2)cnc1Nc1cc(C2CC2)ccn1
-8.7%	Cc1cc(C)cc(Nc2ncc(-c3cccnc3)cc2C#N)c1
-1.5%	COc1ccc(-c2cnc(Nc3cc(C)cc(C)c3)c(C#N)c2)cc1
-6.3%	Cc1cc(C)cc(Nc2nc(C)c(C(C)C)cc2C#N)c1
-78.1%	N#Cc1c(-c2ccccc2)ccnc1Nc1ccccn1
-9.5%	Cc1cc(N)cc(Nc2nc3ccccc3cc2C#N)c1
-33.9%	Cc1cc(C)cc(Cc2ncc(-c3ccccc3)cc2C#N)c1
-4.5%	COc1ccnc(Nc2nccc(-c3ccccc3)c2C#N)c1
-20.3%	Cc1cc(Nc2ncc(-c3ccccc3)cc2C#N)ccn1
-11.8%	CCCc1nc(Nc2cc(C)cc(C)c2)c(C#N)cc1-c1ccccc1
-4.9%	Cc1cc(C)cc(Nc2ncc(-c3ccc(Cl)cc3)cc2C#N)c1
-0.1%	CCOC(=O)c1ccnc(Nc2ncc(-c3ccccc3)cc2C#N)c1
-18.1%	Cc1cc(C)cc(Nc2nc(C)c(-c3ccccc3)cc2C(N)=O)c1
-13.8%	Cc1cccc(Nc2ncc(-c3ccccc3)cc2C#N)n1

Tested on: A549
Experiment: Induction of cell cycle arrest in human A549 cells assessed as accumulation of cells at G2/M phase at 3 uM incubated for 24 hrs by PI staining based flow cytometric analysis
Type: functional
Conditions: not given
How it was run: as §1

SMILES	Activity
Cc1ccnc(Nc2ncc(-c3ccccc3)cc2C#N)c1	Active

Tested on: A549
Experiment: Antiproliferative activity against human A549 cells assessed as reduction in cell viability incubated for 72 hrs by MTT assay
Type: functional, cell-based
Conditions: A549, 72 h

IC50	SMILES
610 nM	Cc1ccnc(Nc2ncc(-c3ccccc3)cc2C#N)c1

Tested on: A549
Experiment: Inhibition of cell migration in human A549 cells at 1 uM incubated for 24 hrs by DAPI staining based transwell migration assay
Type: functional
Conditions: not given
How it was run: as §2

SMILES	inhibition
Cc1ccnc(Nc2ncc(-c3ccccc3)cc2C#N)c1	inactive

Target: T1, Nuclear factor erythroid 2-related factor 2 (Homo sapiens)
Experiment: Inhibition of NRF2 signalling pathway in human A549 cells assessed as decrease in GCLM mRNA level at 5 to 10 uM incubated for 24 hrs by RT-PCR analysis
Type: cell-based
Conditions: dose 5-10 µM
How it was run: (§3)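 A549 cells incubated with compound 24 h; NQO1, GCLC, AKR1C2, GCLM mRNA by RT-PCR, normalized to GAPDH and DMSO vehicle; representative of 3 independent experiments.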

inhibition	SMILES
Active	Cc1ccnc(Nc2ncc(-c3ccccc3)cc2C#N)c1

Target: T1, Nuclear factor erythroid 2-related factor 2 (Homo sapiens)
Experiment: Inhibition of NRF2 signalling pathway in human A549 cells assessed as decrease in AKR1C2 mRNA level at 5 to 10 uM incubated for 24 hrs by RT-PCR analysis
Type: cell-based
Conditions: dose 5-10 µM
How it was run: as §3

inhibition	SMILES
Active	Cc1ccnc(Nc2ncc(-c3ccccc3)cc2C#N)c1

Tested on: NCI-H460
Experiment: Induction of cell cycle arrest in human NCI-H460 cells assessed as accumulation of cells at G2/M phase at 3 uM incubated for 24 hrs by PI staining based flow cytometric analysis
Type: functional
Conditions: not given
How it was run: as §1

SMILES	Activity
Cc1ccnc(Nc2ncc(-c3ccccc3)cc2C#N)c1	Active

Target: T1, Nuclear factor erythroid 2-related factor 2 (Homo sapiens)
Experiment: Inhibition of NRF2 signalling pathway in human A549 cells assessed as decrease in NQO1 mRNA level at 5 to 10 uM incubated for 24 hrs by RT-PCR analysis
Type: cell-based
Conditions: dose 5-10 µM
How it was run: as §3

inhibition	SMILES
Active	Cc1ccnc(Nc2ncc(-c3ccccc3)cc2C#N)c1

Tested on: MCF7
Experiment: Inhibition of NRF2/ARE (unknown origin) transfected in human MCF7 cells assessed as cellular activity measured before deprotection of compound preincubated with compound for 1 hrs followed by tBHQ addition and measured after 24 hrs by steady-glo luciferase assay relative to control
Type: cell-based
Conditions: time 25.0 hrs, dose or concentration not given here

SMILES	inhibition
Cc1nc(Nc2cccc(C(C)O)c2)c(C#N)cc1-c1ccccc1 (stereo not drawn)	26%

Tested on: A549
Experiment: Inhibition of cell migration in human A549 cells at 5 uM incubated for 24 hrs by DAPI staining based transwell migration assay relative to control
Type: functional
Conditions: not given
How it was run: as §2

SMILES	inhibition at 5 µM
Cc1ccnc(Nc2ncc(-c3ccccc3)cc2C#N)c1	72%

Tested on: MCF7
Experiment: Inhibition of NRF2/ARE (unknown origin) transfected in human MCF7 cells assessed as cellular activity preincubated with compound for 1 hrs followed by tBHQ addition and measured after 24 hrs by steady-glo luciferase assay relative to control
Type: cell-based
Set-up: concentration or dose not given beside the values
Conditions: time 25.0 hrs, dose or concentration not given here

SMILES	inhibition
Cc1cc(C)cc(Nc2nc(C)ccc2C#N)c1	6.1%
Cc1cccc(Nc2nc(C)c(-c3ccccc3)cc2C#N)c1	40.9%
COc1ccnc(Nc2ncc(-c3ccccc3)cc2C#N)c1	39.7%
N#Cc1cc(-c2ccccc2)cnc1Nc1cc(C(F)(F)F)ccn1	55.3%
Cc1cc(C)cc(Nc2ncc(-c3cccc(O[Si](C)(C)C(C)(C)C)c3)cc2C#N)c1	12.6%
Cc1cc(C)cc(Nc2nccc(-c3ccccc3)c2C#N)c1	39%
CCc1ccnc(Nc2ncc(-c3ccccc3)cc2C#N)c1	42.3%
N#Cc1c(-c2ccccc2)ccnc1Nc1cc(Br)ccn1	7.5%
Cc1cc(Nc2nc(C)c(-c3ccccc3)cc2C#N)cc(C)c1Br	25.7%
Cc1cc(C)cc(Nc2ncc(-c3cccc(Cl)c3)cc2C#N)c1	18.2%
Cc1cc(C)nc(Nc2ncc(-c3ccccc3)cc2C#N)c1	20%
CC(=O)N(c1cc(C)cc(C)c1)c1nc(C)c(-c2ccccc2)cc1C#N	12.5%
Cc1cc(Br)cc(Nc2nc(C)c(-c3ccccc3)cc2C#N)c1	58.4%
Cc1cc(C)cc(Nc2nc(C)c(-c3cccc(Cl)c3)cc2C#N)c1	49.2%
CC(C)(C)[Si](C)(C)OCc1ccnc(Nc2ncc(-c3ccccc3)cc2C#N)c1	43.3%
Cc1cncc(Nc2ncc(-c3ccccc3)cc2C#N)c1	25.3%
Cc1nc(Nc2cccc(I)c2)c(C#N)cc1-c1ccccc1	51.8%
Cc1nc(C)nc(Nc2ncc(-c3ccccc3)cc2C#N)n1	9.6%
Cc1cc(C)cc(Nc2nc3ccccc3cc2C#N)c1	21.2%
Cc1cc(C)nc(Nc2ncc(-c3ccccc3)cc2C#N)n1	11.2%

SMILES	inhibition
Cc1cc(C)cc(Nc2ncc(-c3ccccc3Cl)cc2C#N)c1	32.9%
Cc1nc(Nc2cc(Cl)cc(Cl)c2)c(C#N)cc1-c1ccccc1	15.7%
Cc1ccnc(Nc2ncc(-c3ccccc3)cc2C#N)c1	46.7%
Cc1cc(C)cc(Nc2nc(-c3ccccc3)ccc2C#N)c1	3.7%
Cc1nc(Nc2cccc(C(C)O)c2)c(C#N)cc1-c1ccccc1 (stereo not drawn)	5.2%
Cc1cc(C)cc(Nc2ncc(-c3cc(Cl)cc(Cl)c3)cc2C#N)c1	2.9%
N#Cc1cc(-c2ccccc2)cnc1Nc1ccccn1	25.5%
Cc1cc(C)cc(Nc2ncc(-c3cc(C)cc(C)c3)cc2C#N)c1	25.1%
Cc1cc(C)cc(N(C)c2nc(C)c(-c3ccccc3)cc2C#N)c1	21.9%
Cc1nc(Nc2cccc(CO)c2)c(C#N)cc1-c1ccccc1	16.7%
N#Cc1cc(-c2ccccc2)cnc1Nc1cnccn1	28.3%
Cc1cc(Nc2nc(C)c(-c3ccccc3)cc2C#N)cc(C)c1C	37.2%
Cc1nc(Nc2cccc(C(C)C)c2)c(C#N)cc1-c1ccccc1	55.2%
Cc1cc(C)cc(Nc2nc(C)c(-c3ccccc3)cc2C#N)c1	54.6%
Cc1ccc(C)c(Nc2nc(C)c(-c3ccccc3)cc2C#N)c1	51%
Cc1cncc(Nc2ncc(-c3ccccc3)cc2C#N)n1	13.2%
Cc1nc(Nc2cc(Br)cc(Br)c2)c(C#N)cc1-c1ccccc1	7.7%
Cc1cc(C)cc(Nc2ncc(-c3ccccc3)cc2C#N)c1	38.4%
Cc1ccnc(Nc2nccc(-c3ccccc3)c2C#N)c1	35.4%

Tested on: not listed separately
Experiment: Solubility of the compound in pH 7.4 PBS buffer
Type: physicochemical
Conditions: not given

solubility	SMILES
209 µM (≈ 59.8 µg/mL)	Cc1ccnc(Nc2ncc(-c3ccccc3)cc2C#N)c1
0.9 µM (≈ 0.295 µg/mL)	Cc1nc(Nc2cccc(C(C)C)c2)c(C#N)cc1-c1ccccc1
3 µM (≈ 0.94 µg/mL)	Cc1cc(C)cc(Nc2nc(C)c(-c3ccccc3)cc2C#N)c1
4 µM (≈ 1.2 µg/mL)	Cc1cc(C)cc(Nc2ncc(-c3ccccc3)cc2C#N)c1

Target: T1, Nuclear factor erythroid 2-related factor 2 (Homo sapiens)
Experiment: Inhibition of NRF2 signalling pathway in human A549 cells assessed as decrease in GCLC mRNA level at 5 to 10 uM incubated for 24 hrs by RT-PCR analysis
Type: cell-based
Conditions: dose 5-10 µM
How it was run: as §3

inhibition	SMILES
Active	Cc1ccnc(Nc2ncc(-c3ccccc3)cc2C#N)c1

Tested on: NCI-H358
Experiment: Antiproliferative activity against human NCI-H358 cells assessed as reduction in cell viability incubated for 72 hrs by MTT assay
Type: functional, cell-based
Conditions: NCI-H358, 72 h

IC50	SMILES
580 nM	Cc1ccnc(Nc2ncc(-c3ccccc3)cc2C#N)c1
